Screening results (PubChem)
The list is not random: actives were taken first. Their share in the collection is about 3.5%.
NF-kB expr up: NF-kB expression increase, human neuronal cells | fold change at 12.5 µM | NF-kB reporter expression; stronger effect = higher value | AID 1239 | 1.6% of 190,000 active; in the data active = fold change above about 3.3
APP 5'UTR act: APP 5'UTR luciferase reporter activation | SH-SY5Y APP 5'UTR luciferase reporter, luminescence; zero percent = DMSO vehicle wells | 1% of 190,000 active | activation, % at 2 µM;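 active = activation above a set limit, based on mean plus 3 SD of controls, cut at about 140% in these data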
FLuc act counter: affects firefly luciferase, flagging false hits in luciferase stimulation screens; P08659; 200,000 tested, under 10 active; ATPlite luciferase biochemical, luminescence, 10 min; 0 = ATP-free wells, 1 = DMSO control; activation factor at 10 µM;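 active = luciferase activation factor, scaled between plate controls, of at least 2 with compound at 10 µM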
Target sequence (P08659 whole entry, looked up): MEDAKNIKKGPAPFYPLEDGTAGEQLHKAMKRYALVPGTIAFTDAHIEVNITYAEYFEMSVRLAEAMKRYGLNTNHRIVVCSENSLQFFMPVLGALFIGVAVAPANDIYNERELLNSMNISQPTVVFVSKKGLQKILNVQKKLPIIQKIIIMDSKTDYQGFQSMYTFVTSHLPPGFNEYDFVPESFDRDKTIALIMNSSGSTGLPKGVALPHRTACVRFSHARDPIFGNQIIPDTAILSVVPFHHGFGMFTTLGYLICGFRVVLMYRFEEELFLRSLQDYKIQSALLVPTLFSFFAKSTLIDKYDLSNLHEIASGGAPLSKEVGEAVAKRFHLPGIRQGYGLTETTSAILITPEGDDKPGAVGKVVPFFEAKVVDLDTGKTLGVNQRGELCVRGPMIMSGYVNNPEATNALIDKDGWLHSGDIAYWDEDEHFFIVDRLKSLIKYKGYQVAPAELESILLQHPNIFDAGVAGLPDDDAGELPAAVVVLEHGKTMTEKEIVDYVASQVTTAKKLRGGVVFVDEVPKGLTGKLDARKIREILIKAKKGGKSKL
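Assay system – cell-free luciferase reagent · Medium – PBS-based ATP solution · Dosing – test compounds dosed from 2 mM stocks in 100% DMSO · Timing – 10 min, room temperature · Technique – light output (luminescence) · Measure – luminescence gain marking luciferase activators · Controls – No-ATP low control, compound-free enzyme-plus-ATP high control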
Pf gametocyte: inhibitors of late stage P. falciparum gametocyte viability. P. falciparum stage V gametocytes, ATP luminescence, 24 h. inhibition, % at 10.9 µM. 0.065% of 150,000 active. AID 743093;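 active = inhibition above the mean plus 3 SD of compounds within the control limits, set per campaign, cut at about 38% in these data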;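 note: 0% = DMSO wells and 100% = medium only without gametocytes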
FLuc inh counter: counter-screen for luciferase assay inhibitors: firefly luciferase inhibition. 1.5% of 200,000 active. AID 1006. inhibition, % at 10 µM. ATPLite firefly luciferase biochemical luminescence, 10 min. P08659;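 active = inhibition above about 50% when tested at 10 µM, limit read from the data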
STAT1 act: activators of IFN-gamma induced STAT1 signaling; NIH 3T3 STAT1-luciferase reporter, luminescence; 100% = IFN-gamma alone, no compound; activation (% of control), % at 5.5 µM; 2.6% of 200,000 active;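 active = activation above the screen-wide mean activation plus 3 SD, cut at about 130% in these data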;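 note: raw ratio to IFN-gamma control signal so 100% means no change and 0% no light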
Active calls of the source: *; . = not tested or not shown.

SMILES | NF-kB expr up | APP 5'UTR act | FLuc act counter | Pf gametocyte | FLuc inh counter | STAT1 act
CC(C)(C)SCCNC(=O)c1ccccc1 | 1.83 | . | 1 | 15.8 | 0.1 | 138.7*
COc1ccccc1NC(=O)Nc1nnc(C(C)c2ccccc2)s1 (centres undefined) | . | . | . | 7.2 | . | .
O=C(CCC(=O)c1cccs1)NC(c1ccccc1)c1ccccc1 | 0.87 | 7.5 | 1 | . | -1.2 | 107.9
CCOC(=O)c1sc(NC(=O)CN2CC(C)OC(C)C2)nc1C (centres undefined) | . | . | . | -22.8 | . | .
Cc1nc2c(C(=O)Nc3ccc(N4CCCC(O)C4)cc3)snc2c(=O)[nH]1 (centres undefined) | . | . | . | -7.3 | . | .
COc1cc2c(cc1NC(=O)c1cccc(S(=O)(=O)N(C)C)c1)oc1ccccc12 | 1.45 | 19.9 | 1 | 7.0 | -0.9 | 134.4*
Cc1csc2nc(CNC(=O)C3CC=CCC3C(=O)O)cn12 (centres undefined) | 1.14 | -5.6 | 1 | . | -1.4 | 104.1
CC(C)(C)c1nnc(NC(=O)c2ccc(Cl)nc2)s1 | 1.92 | 11.1 | 1 | 9.4 | 0.7 | 124.1
O=C(Oc1ccccc1C(=O)Nc1ccccc1)c1ccccc1Br | 3.69* | -58.5 | 1 | . | -1.7 | 89.9
CN(C)c1ccc(N=Cc2nc(-c3ccccc3)oc2O)cc1 | 1.67 | 26.1 | 1 | -20.5 | -3.7 | 109.6
O=C(CSC1=NCCN1)Nc1cccc([N+](=O)[O-])c1 | 0.82 | 2.4 | 1.1 | -3.5 | -8.0 | 133.0*
O=c1oc(/C=C/c2ccccc2)nc2sc3c(c12)CCC3 | 1.99 | 8.8 | 0.6 | . | 42.0 | 113.7
COc1ccc(OC)c2sc(NC(=O)c3ccc(Br)s3)nc12 | 1.18 | 20.2 | 1 | . | -3.6 | 101.1
CC(=O)Nc1ccc(-c2csc(Nc3cc(C)ccn3)n2)cc1 | 1.15 | 40.5 | 1 | -16.5 | 2.7 | 139.5*
COc1ccc(-c2nc(C(=O)O)cs2)cc1OC | 1.08 | 13.9 | 1 | 3.5 | -0.5 | 103.4
NC(=O)c1ccccc1N/C=C/C(=O)c1ccc(Cl)cc1 | 6.94* | 148.1* | 0.1 | . | 93.5* | 91.4
Cc1cccc(C(=O)n2c(=S)nc3cc(C)ccn32)c1 | . | . | . | 0.3 | . | .
CCCCC(=O)NC(Nc1ccc(C)cn1)(C(=O)OCC)C(F)(F)F (centres undefined) | 0.92 | -2.7 | 1 | . | -3.8 | 96.9
COc1ccc(C(=O)COc2ccc(F)cc2)c(O)c1 | . | 39.7 | . | -21.0 | . | .
COCCNC(=O)c1noc2c1CCc1cc(OC)ccc1-2 | 2.62 | 102.4 | 0.7 | -6.1 | 26.2 | 128.1
Cc1ccc(C(=O)NCCSC(C)(C)C)cc1 | 4.13* | 125.0 | 0.9 | . | 13.0 | 128.3
CC(=O)NCCc1nc2cc(NC(=O)c3cccs3)ccc2n1C | 1.67 | 29.5 | 0.7 | 3.4 | 27.8 | 108.2
C=CCNC(=O)C1CC1(c1ccc(C)cc1)c1ccc(C)cc1 (centres undefined) | . | . | . | -2.8 | . | .
Cc1occc1C(=O)NC(C)C12CC3CC(CC(C3)C1)C2 (centres undefined) | 1.04 | 10.4 | 1.1 | 1.5 | -7.1 | 103.6
COc1ccc(OC)c(C2=Nn3c(nnc3-c3ccco3)SC2)c1 | 3.13 | -8.9 | 1 | 15.4 | -1.2 | 97.0
SMILES | NF-kB expr up | APP 5'UTR act | FLuc act counter | Pf gametocyte | FLuc inh counter | STAT1 act
C=CC[n+]1ccc(/C=C2\C=Cc3cc(C)ccc3N2CC)c2ccccc21 | 0.86 | -27.3 | 0.7 | . | 30.4 | 65.4
Cc1ccc(N/N=C(\C#N)C(=N)N2CCCCCC2)cc1 | 5.88* | 167.9* | 0.5 | -1.2 | 51.2* | 136.2*
CCCc1ccc(-c2cc(C(=O)Nc3ccc([N+](=O)[O-])cn3)c3ccccc3n2)cc1 | 0.93 | 22.7 | 0.4 | 12.4 | 58.1* | 101.7
CCOc1ccc(S(=O)(=O)N(C)c2ccc(OCC(=O)Nc3nc(-c4cc(OC)ccc4OC)cs3)cc2)cc1 | 0.92 | 0.4 | 1.1 | 22.6 | -7.2 | 93.6
COc1ccc2c(c1OC)C(=O)N(c1nccs1)C2 | 1.54 | 46.1 | 0.8 | . | 20.6 | 131.6*
Cc1nonc1C(=O)N/N=C/c1ccccc1 | 1.09 | 20.1 | 0.9 | -10.5 | 9.8 | 132.4*
Cc1cc(-c2n[nH]c(=S)o2)c(C)n1-c1ccccc1 | 1.26 | 45.4 | 0.3 | -14.9 | 67.4* | 114.8
CSc1ccc(/C=N/Nc2ccc(Cl)c(C(=O)O)c2)cc1 | 12.3* | 139.1* | 0.9 | -2.2 | 14.4 | 106.9
CN=c1scc(-c2ccc(F)cc2)n1/N=C/c1ccc(O)c(O)c1 | 0.96 | -37.4 | 0.1 | -21.0 | 89.6* | 55.3
O=C(CSCc1cccc(F)c1)NCc1ccccc1 | 2.24 | 2.3 | 1 | -1.9 | 3.4 | 133.1*
Nc1c2c(nc3sc4c(c13)CCCCC4)CCCCC2 | 3.99* | 185.1* | 0.4 | -0.8 | 61.9* | 145.3*
CSc1nsc(SCC(=O)Nc2ccc3c(c2)OCCO3)n1 | 4.04* | 141.0* | 1 | -6.3 | 0.9 | 114.1
CCN(Cc1ccccc1)c1ccc(/C=N/NS(=O)(=O)c2ccc(C)c([N+](=O)[O-])c2)cc1 | 0.88 | -16.3 | 1 | . | -3.0 | 101.3
O=C(Nc1nnc(-c2ccco2)s1)c1ccccc1 | 4.17* | 161.2* | 0.5 | . | 48.5 | 125.1
N/C(=N\OC(=O)c1ccccc1)c1ccccn1 | 0.99 | 150.3* | 0 | 20.9 | 96.0* | 33.4
COCCn1c(C)cc(C(=O)Cn2nc(C(=O)O)c3ccccc3c2=O)c1C | 1.67 | 44.3 | 0.1 | 19.8 | 91.2* | 127.7
CCN(CC)C(=O)CSc1ncnc2c(-c3cccs3)nsc12 | 1.82 | 13.1 | 1 | . | 2.6 | 120.3
CN(C)C(=O)C1Cc2ccccc2CN1S(=O)(=O)c1ccc(F)cc1 (centres undefined) | . | . | . | 9.5 | . | .
CN(C)c1ccc(/C=C(\Cl)c2nc3ccccc3s2)cc1 | 0.8 | 118.3 | 0.4 | . | 64.2* | 136.1*
Cn1c(-c2ccc(Br)o2)nc2ccccc21 | 4.45* | 134.9 | 0.2 | -12.3 | 82.7* | 139.7*
Cc1ccc2nc(-c3ccccc3N)[nH]c2c1 | 1.07 | 198.2* | 0.2 | 30.8 | 80.1* | 77.9
Nc1ccc2c(c1)sc1ccccc12 | 2.25 | 10.6 | 1 | 8.2 | -0.5 | 129.6*
CCc1nnc(NC(=O)c2sc3nc4c(cc3c2N)CCCCCC4)s1 | 1.99 | 12.2 | 0.9 | 0.7 | 10.7 | 128.5
CN(C)CCNc1oc(/C=C/c2ccccc2)nc1C#N | 1.73 | 10.1 | 1 | -24.0 | -1.9 | 99.5
O=C(/C=C/Nc1ccc(F)cc1Br)c1ccccc1 | 1.61 | 148.8* | 0 | -4.9 | 95.7* | 84.0
Cc1ccc(SCc2cn3c(C)csc3n2)cc1 | 5.73* | 198.7* | 0.4 | . | 63.6* | 125.5
CCCSc1nsc(NC(=O)CC)n1 | 3.72* | 111.9 | 0.9 | -12.8 | 14.5 | 129.7*
O=C(O)c1cccnc1Br | 1.59 | 21.3 | 1 | -3.8 | -3.5 | 109.3
C=CCC(Nc1ccco1)c1ccccc1 (centres undefined) | 1.15 | -6.3 | 1 | . | 0.2 | 101.2
Cc1ccc(NC(=O)C2COc3ccccc3O2)cc1 (centres undefined) | . | . | . | -14.5 | . | .
